This note sets out measurements from ChEMBL document CHEMBL1123247, “Nucleoside conjugates. 7. Synthesis and antitumor activity of 1-beta-D-arabinofuranosylcytosine conjugates of ether lipids” (J Med Chem, 1986).

For test [1], the system named is L1210. The experiment in a line: Antitumor activity was determined against the ic implanted L1210 lymphoid leukemia in mice by median survival time at 167 mg/kg (treatment of 1, 5, 9qd schedule) dosage; 21.0/7.0.
In test [2] the test system is L1210. The experiment in a line: Antitumor activity was determined against the ic implanted L1210 lymphoid leukemia in mice by change in […] at 167 mg/kg (treatment of 1, 5, 9qd schedule) dosage. In kind it is functional, Mus musculus. In a few lines:
(§1)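 DBA/2J mice, 6 per group (wt 26-32 g), inoculated ic with 1×10^5 L1210 cells on day 0. Dosing ip began 24 h after inoculation, with a sonicated solution or suspension in 0.9% NaCl containing 0.5% Tween-80, given over a range of doses. Animals were followed daily until death. Body weight change, median survival T/C, and %ILS = (T/C − 1) × 100 were computed from survivors per NCI protocols.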

Test [3] relates to P388. The experiment in a line: Antitumor activity was determined against the ip implanted P388 leukemia in mice by percent median survival rate (treated/control) at 133 mg/kg (treatment of 1,5,9qd schedule) dosage; Range is >45.0/11.0. To be noted: route intraperitoneal.
Test [4] relates to L1210. The experiment in a line: Antitumor activity against ip implanted L1210 leukemia in mice expressed as active dose range (1 qd treatment schedule) required to produce increase in life span by >25% was determined; Range is 300-400. The class given is functional, Mus musculus. In outline:
(§2)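 DBA/2J mice, groups of 6 (23-28 g), were inoculated ip with 1 × 10^6 L1210 cells on day 0. Dosing was ip from 24 h, in 0.9% NaCl with 0.5% Tween-80 (sonicated solution or suspension). Mice were observed daily until death or day 45. Median survival T/C followed NCI protocols, and ILS = (T/C − 1) × 100. Active range means doses giving ILS ≥25%; optimal dose means greatest ILS.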

For test [5], the system named is L1210. The experiment in a line: Antitumor activity was determined against the ip implanted L1210 leukemia in mice by 45-day survivors in mice at 80 mg/kg (treatment of 1-5qd schedule) dosage. In kind it is functional, Mus musculus. The following applies: route intraperitoneal. In a few lines: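 DBA/2J mice in groups of 6 (wt 23-28 g) were inoculated ip with 1×10^6 L1210 cells on day 0. Dosing was ip from 24 h, in 0.9% NaCl with 0.5% Tween-80 (conjugates sonicated), across a range of doses. Mice were observed daily until death or 45 days. Median T/C was computed from survivors per NCI protocols, and ILS = (T/C − 1)×100.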

Test [6] relates to L1210. As to the kind of experiment: Antitumor activity was determined against the ic implanted L1210 lymphoid leukemia in mice by change in […] at 100 mg/kg (treatment of 1-5qd schedule) dosage. In kind it is functional, Mus musculus. In outline: as §1
Test [7] concerns P388. The experiment in a line: Antitumor activity was determined against the ip implanted P388 leukemia in mice by range in survival days at 133 mg/kg (treatment of 1,5,9qd schedule) dosage; Range is 23->45. The following applies: route intraperitoneal. The class given is functional, Mus musculus.
In the next test the test system is L1210 leukemia (mouse). As to the kind of experiment: Antitumor activity was determined against the ic implanted L1210 lymphoid leukemia in mice by percent median survival rate (treated/control) at 500 mg/kg (treatment of 1qd schedule) dosage; 23.0/7.0.
The subject of a further test is HL-60. As to the kind of experiment: Compound was tested for the inhibition of human HL60 Leukemia. The class given is functional, cell-based. In a few lines: (§3)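 Human leukemia and solid tumor cells in culture were exposed to compound for 48 h. Viability was scored by trypan blue dye exclusion. IC50 (50% inhibition) was estimated from response curves of three separate experiments.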

Test [8] concerns P388. The experiment in a line: Antitumor activity was determined against the ip implanted P388 leukemia in mice by percent increase in life span at 200 mg/kg (treatment of 1-5qd schedule) dosage. The following applies: route intraperitoneal. In kind it is functional, Mus musculus. In a few lines:
(§4)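 DBA/2J mice, 23-33 g, in groups of 6, were inoculated ip with 1×10^6 P388 cells on day 0. Dosing was ip from 24 h on the stated schedules, in 0.9% NaCl with 0.5% Tween-80 (sonicated solution or suspension). Survival was followed daily until death or 45 days. Median T/C was calculated from survivors per NCI protocols, with ILS = (T/C − 1) × 100.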

The test system of another test is AMML. The experiment in a line: Compound was tested for the inhibition of AMML (acute myelomonocytic leukemia). In kind it is functional, cell-based. To be noted: Homo sapiens. In a few lines:
as §3

Test [9] relates to L1210. As to the kind of experiment: Antitumor activity was determined against the ic implanted L1210 lymphoid leukemia in mice by median survival time at 300 mg/kg (treatment of 1-5qd schedule) dosage; 16.0/7.0.
Test [10] has as its system P388. The experiment in a line: Antitumor activity against ip implanted P388 leukemia in mice expressed as active dose range (1 qd treatment schedule) required to produce increase in life span by >25% was determined; Range is 100-600. In kind it is functional, Mus musculus. In a few lines:
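P388 leukemia: 1 × 10^6 cells were given ip on day 0 to DBA/2J mice, groups of 6 (23-33 g). Treatment was ip from 24 h after inoculation, vehicle 0.9% NaCl with 0.5% Tween-80. Mice were observed daily until death or 45 days. Median survival T/C was calculated from survivors per NCI protocols, and ILS = (T/C − 1) × 100. Active range means doses giving ILS ≥25%; optimal dose means greatest ILS.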

Test [11] relates to P388. As to the kind of experiment: Antitumor activity was determined against the ip implanted P388 leukemia in mice by percent median survival rate (treated/control) at 500 mg/kg (treatment of 1qd schedule) dosage; 15.0/11.0. The class given is functional, Mus musculus. The following applies: route intraperitoneal.
The subject of test [12] is P388. The experiment in a line: Antitumor activity was determined against the ip implanted P388 leukemia in mice by percent median survival rate (treated/control) at 500 mg/kg (treatment of 1qd schedule) dosage; >45.0/11.0. The class given is functional, Mus musculus. To be noted: route intraperitoneal.
In test [13] the test system is P388. As to the kind of experiment: Antitumor activity was determined against the ip implanted P388 leukemia in mice by range in survival days at 60 mg/kg (1-5qd treatment schedule) dosage; 21-24. In kind it is functional, Mus musculus. To be noted: route intraperitoneal.
Test [14] relates to L1210. As to the kind of experiment: Antitumor activity against ip implanted L1210 leukemia in mice expressed as active dose range (1-5qd treatment schedule) required to produce increase in life span by >25% was determined; 60-100. The class given is functional, Mus musculus. In outline: as §2
The test system of test [15] is L1210. The experiment in a line: Antitumor activity was determined against the ip implanted L1210 leukemia in mice by percent median survival rate (treated/control) at 400 mg/kg (treatment of 1qd schedule) dosage; 25.0/7.0. The class given is functional, Mus musculus. The following applies: route intraperitoneal. In outline:
(§5)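 DBA/2J mice, 23-28 g, in groups of 6, were inoculated ip with 1×10^6 L1210 cells on day 0. Dosing was ip starting 24 h later on the stated daily schedules. Conjugates were given as sonicated solutions and reference prodrugs as suspensions in 0.9% NaCl with 0.5% Tween-80. Mice were observed daily until death or 45 days. Median survival T/C was calculated from survivors per NCI protocols.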

The subject of test [16] is P388. As to the kind of experiment: Antitumor activity was determined against the ip implanted P388 leukemia in mice by 45-day survivors in mice at 67 mg/kg (treatment of 1,5,9qd schedule) dosage. The following applies: route intraperitoneal. In kind it is functional, Mus musculus. In a few lines:
as §4

Test [17] relates to P388. The experiment in a line: Antitumor activity was determined against the ip implanted P388 leukemia in mice by range in survival days at 133 mg/kg (treatment of 1,5,9qd schedule) dosage; Range is 31->45. The class given is functional, Mus musculus. To be noted: route intraperitoneal.
For test [18], the system named is L1210. The experiment in a line: Antitumor activity was determined against the ip implanted L1210 leukemia in mice by range in survival days at 40 mg/kg (treatment of 1-5qd schedule) dosage; 24->45. The class given is functional, Mus musculus. To be noted: route intraperitoneal. In outline:
as §5

`CCCCCCCCCCCCCCCCOCC(COP(=O)(O)OP(=O)(O)OC[C@H]1O[C@@H](n2ccc(N)nc2=O)[C@@H](O)[C@@H]1O)OC(=O)CCCCCCCCCCCCCCC` (mixture of isomers) yielded a median survival time with L1210 [1] of 21 days. Also, the values for the Weight change in the test on L1210 [2] and in the test on L1210 [6] were -1.15 g mouse-1 and -2.03 g mouse-1, respectively. Also, the T/C with P388 [3] was above 45%; with L1210 leukemia (mouse), 23%. The molecule also gave an Active dose range with L1210 [4] of 300 mg/kg/day. In the test on L1210 [5], the Survivors amounted to 0. In the test with P388 [7], this molecule showed a Range of 23.

In the case of `Nc1ccn([C@@H]2O[C@H](CO)[C@@H](O)[C@@H]2O)c(=O)n1` [CYTARABINE], the values for the 50% inhibitory concentration (IC50) in the test on HL-60 and in the test on AMML were 130 nM and 2300 nM, respectively. Moreover, the ILS in the test on P388 [8] was found to be 109. In the test with L1210 [9], this molecule showed a median survival time of 16 days. In the test on P388 [10], this molecule yielded an Active dose range of 100 mg/kg/day. For the same molecule, in the test with P388 [11], the T/C is on record as 15%.

Consider `CCCCCCCCCCCCCCCCCCOCC(COP(=O)(O)OP(=O)(O)OC[C@H]1O[C@@H](n2ccc(N)nc2=O)[C@@H](O)[C@@H]1O)OC(=O)CCCCCCCCCCCCCCC` (mixture of isomers), for which the T/C with P388 [12] is above 45%; in the test on L1210 [15] it was 25%. For the same molecule, the Range with P388 [13] is 21. In the test on L1210 [14], this molecule registered an Active dose range of 60 mg/kg/day. Moreover, the Survivors in the test with P388 [16] stood at 0.

For the molecule `CCCCCCCCCCCCCCCC(=O)OC[C@H](COP(=O)(O)OP(=O)(O)OC[C@H]1O[C@@H](n2ccc(N)nc2=O)[C@@H](O)[C@@H]1O)OC(=O)CCCCCCCCCCCCCCC`, the Range with P388 [17] came out at 31; in the test with L1210 [18], 24.
